Test results: ChEMBL document CHEMBL5058577, “EUbOPEN Chemogenomics Library 2 (Multiplex)” (2022)

Tested on: HEK-293T
Assay: Multiplex assay against HEK293T
Format: toxicity, cell-based
Conditions: human
Method in brief: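 Tubulin, mitochondrial-mass and membrane-permeability phenotypes are per cents of healthy-nucleus cells. Cells were gated by CellPathfinder machine learning into Hoechst high-intensity objects or normal cells, normal cells into healthy, pyknosed or fragmented nuclei, and pyknosed cells into mitotic or apoptotic. Before that, live cells stained at seeding with Hoechst33342, BioTracker Green Microtubule Cytoskeleton Dye, MitoTracker Red and Annexin V Alexa Fluor 680 were imaged on a CQ1 microscope at 37°C and 5% CO2 after compound addition.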

[1] = 12 h, 1 µM, compound concentration 1 uM, replicate 1
[2] = 12 h, 1 µM, compound concentration 1 uM, replicate 2
[3] = 12 h, 10 µM, compound concentration 10 uM, replicate 1
[4] = 12 h, 10 µM, compound concentration 10 uM, replicate 2
[5] = 24 h, 1 µM, compound concentration 1 uM, replicate 1
[6] = 24 h, 1 µM, compound concentration 1 uM, replicate 2
[7] = 24 h, 10 µM, compound concentration 10 uM, replicate 1
[8] = 24 h, 10 µM, compound concentration 10 uM, replicate 2
[9] = 48 h, 1 µM, compound concentration 1 uM, replicate 1
[10] = 48 h, 1 µM, compound concentration 1 uM, replicate 2
[11] = 48 h, 10 µM, compound concentration 10 uM, replicate 1
[12] = 48 h, 10 µM, compound concentration 10 uM, replicate 2

`N#Cc1cc(F)cc(-c2nc(-c3ccc(F)cn3)no2)c1` was tested, and the “Population Apoptotic (%)” value [1] was 38%, the “Population Fragmented Nuclei (%)” value [1] was 10% and the “Population Healthy Nuclei (%)” value [1] was 76%. The “Population Hoechst High Intensity Objects (%)” value [1] was 5%, the “Population Membrane Permeable-Phenotype (%)” value [1] was 0% and the “Population Mitochondria Different-Phenotype (%)” value [1] was 41%. For the same compound, the “Population Mitotic Cells (%)” value [1] was 61%, the “Population Normal (%)” value [1] was 95% and the “Population Pyknosed Nuclei (%)” value [1] was 12%. The “Population Tubulin-Different-Phenotype (%)” value [1] was 25%, the “Total Cell Count” value [1] was 280 and the “Population Apoptotic (%)” value [2] was 64%. For the same compound, the “Population Fragmented Nuclei (%)” value [2] was 6%, the “Population Healthy Nuclei (%)” value [2] was 77% and the “Population Hoechst High Intensity Objects (%)” value [2] was 8%. For the same compound, the “Population Mitochondria Different-Phenotype (%)” value [2] was 55%, the “Population Mitotic Cells (%)” value [2] was 36% and the “Population Normal (%)” value [2] was 91%. The “Population Pyknosed Nuclei (%)” value [2] was 15%, the “Population Tubulin-Different-Phenotype (%)” value [2] was 22% and the “Total Cell Count” value [2] was 342. For the same compound, the “Population Apoptotic (%)” value [3] was 45%, the “Population Fragmented Nuclei (%)” value [3] was 10% and the “Population Healthy Nuclei (%)” value [3] was 73%. For the same compound, the “Population Hoechst High Intensity Objects (%)” value [3] was 4%, the “Population Membrane Permeable-Phenotype (%)” value [3] was 0% and the “Population Mitochondria Different-Phenotype (%)” value [3] was 51%. For the same compound, the “Population Mitotic Cells (%)” value [3] was 55%, the “Population Normal (%)” value [3] was 95% and the “Population Pyknosed Nuclei (%)” value [3] was 16%. The “Population Tubulin-Different-Phenotype (%)” value [3] was 29%, the “Total Cell Count” value [3] was 383 and the “Population Fragmented Nuclei (%)” value [4] was 8%. For the same compound, the “Population Healthy Nuclei (%)” value [4] was 77%, the “Population Hoechst High Intensity Objects (%)” value [4] was 10% and the “Population Mitochondria Different-Phenotype (%)” value [4] was 61%. The “Population Mitotic Cells (%)” value [4] was 54%, the “Population Normal (%)” value [4] was 89% and the “Population Pyknosed Nuclei (%)” value [4] was 13%. For the same compound, the “Population Tubulin-Different-Phenotype (%)” value [4] was 22%, the “Total Cell Count” value [4] was 269 and the “Population Apoptotic (%)” value [5] was 43%. The “Population Fragmented Nuclei (%)” value [5] was 9%, the “Population Healthy Nuclei (%)” value [5] was 77% and the “Population Hoechst High Intensity Objects (%)” value [5] was 6%. The “Population Membrane Permeable-Phenotype (%)” value [5] was 0%, the “Population Mitochondria Different-Phenotype (%)” value [5] was 19% and the “Population Mitotic Cells (%)” value [5] was 56%. For the same compound, the “Population Normal (%)” value [5] was 93%, the “Population Pyknosed Nuclei (%)” value [5] was 12% and the “Population Tubulin-Different-Phenotype (%)” value [5] was 12%. For the same compound, the “Total Cell Count” value [5] was 353, the “Population Apoptotic (%)” value [6] was 48% and the “Population Fragmented Nuclei (%)” value [6] was 7%. The “Population Healthy Nuclei (%)” value [6] was 82%, the “Population Hoechst High Intensity Objects (%)” value [6] was 7% and the “Population Mitochondria Different-Phenotype (%)” value [6] was 36%. The “Population Mitotic Cells (%)” value [6] was 51%, the “Population Normal (%)” value [6] was 92% and the “Population Pyknosed Nuclei (%)” value [6] was 9%. The “Population Tubulin-Different-Phenotype (%)” value [6] was 15%, the “Total Cell Count” value [6] was 463 and the “Population Apoptotic (%)” value [7] was 41%. The “Population Fragmented Nuclei (%)” value [7] was 10%, the “Population Healthy Nuclei (%)” value [7] was 74% and the “Population Hoechst High Intensity Objects (%)” value [7] was 4%. For the same compound, the “Population Membrane Permeable-Phenotype (%)” value [7] was 0%, the “Population Mitochondria Different-Phenotype (%)” value [7] was 34% and the “Population Mitotic Cells (%)” value [7] was 58%. The “Population Normal (%)” value [7] was 95%, the “Population Pyknosed Nuclei (%)” value [7] was 14% and the “Population Tubulin-Different-Phenotype (%)” value [7] was 18%. For the same compound, the “Total Cell Count” value [7] was 479, the “Population Apoptotic (%)” value [8] was 39% and the “Population Healthy Nuclei (%)” value [8] was 79%. For the same compound, the “Population Hoechst High Intensity Objects (%)” value [8] was 8%, the “Population Mitochondria Different-Phenotype (%)” value [8] was 40% and the “Population Mitotic Cells (%)” value [8] was 60%. The “Population Normal (%)” value [8] was 91%, the “Population Pyknosed Nuclei (%)” value [8] was 9% and the “Population Tubulin-Different-Phenotype (%)” value [8] was 12%. The “Total Cell Count” value [8] was 363, the “Population Apoptotic (%)” value [9] was 35% and the “Population Fragmented Nuclei (%)” value [9] was 15%. For the same compound, the “Population Healthy Nuclei (%)” value [9] was 77%, the “Population Hoechst High Intensity Objects (%)” value [9] was 1% and the “Population Membrane Permeable-Phenotype (%)” value [9] was 1%. The “Population Mitochondria Different-Phenotype (%)” value [9] was 16%, the “Population Mitotic Cells (%)” value [9] was 64% and the “Population Normal (%)” value [9] was 98%. For the same compound, the “Population Pyknosed Nuclei (%)” value [9] was 6%, the “Population Tubulin-Different-Phenotype (%)” value [9] was 11% and the “Total Cell Count” value [9] was 585. For the same compound, the “Population Apoptotic (%)” value [10] was 27%, the “Population Fragmented Nuclei (%)” value [10] was 11% and the “Population Healthy Nuclei (%)” value [10] was 81%. The “Population Hoechst High Intensity Objects (%)” value [10] was 0%, the “Population Mitochondria Different-Phenotype (%)” value [10] was 18% and the “Population Mitotic Cells (%)” value [10] was 72%. For the same compound, the “Population Normal (%)” value [10] was 99%, the “Population Tubulin-Different-Phenotype (%)” value [10] was 10% and the “Total Cell Count” value [10] was 715. The “Population Apoptotic (%)” value [11] was 39%, the “Population Fragmented Nuclei (%)” value [11] was 16% and the “Population Healthy Nuclei (%)” value [11] was 75%. For the same compound, the “Population Hoechst High Intensity Objects (%)” value [11] was 1%, the “Population Membrane Permeable-Phenotype (%)” value [11] was 1% and the “Population Mitochondria Different-Phenotype (%)” value [11] was 18%. The “Population Mitotic Cells (%)” value [11] was 60%, the “Population Normal (%)” value [11] was 98% and the “Population Pyknosed Nuclei (%)” value [11] was 8%. For the same compound, the “Population Tubulin-Different-Phenotype (%)” value [11] was 9%, the “Total Cell Count” value [11] was 643 and the “Population Apoptotic (%)” value [12] was 48%. For the same compound, the “Population Healthy Nuclei (%)” value [12] was 77%, the “Population Hoechst High Intensity Objects (%)” value [12] was 4% and the “Population Mitochondria Different-Phenotype (%)” value [12] was 22%. The “Population Mitotic Cells (%)” value [12] was 51%, the “Population Normal (%)” value [12] was 95% and the “Population Pyknosed Nuclei (%)” value [12] was 5%. The “Population Tubulin-Different-Phenotype (%)” value [12] was 11% and the “Total Cell Count” value [12] was 501.
